The text below walks through data of ChEMBL document CHEMBL3758154, “Rotenoids, Flavonoids, and Chalcones from the Root Bark of Millettia usaramensis” (J Nat Prod, 2015).

Where only a bound is given, the exact number is not on record here.

Data set [1] deals with Plasmodium falciparum. Put plainly: Antiplasmodial activity against chloroquine-resistant Plasmodium falciparum Dd2 assessed as inhibition of parasite growth at 100 uM after 72 hrs by DAPI staining-based confocal microscopic analysis. The format is functional. The conditions noted are these: Dd2, 72 h.
Data set [2] concerns Plasmodium falciparum. Put plainly: Antiplasmodial activity against chloroquine-sensitive Plasmodium falciparum 3D7 assessed as inhibition of parasite growth at 100 uM after 72 hrs by DAPI staining-based confocal microscopic analysis. The format is functional. The conditions noted are these: 3D7, 72 h.
For another data set, the system named is MDA-MB-231. Put plainly: Cytotoxicity against human MDA-MB-231 cells assessed as cell viability after 72 hrs by Alamar Blue assay. The format is functional, cell-based. The following applies: MDA-MB-231, 72 h. In a few lines:
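MDA-MB-231 cells in DMEM with 10% FBS, 2 mM L-glutamine, penicillin and streptomycin were seeded at 10 000 cells/well and grown 24 h. Medium was replaced with drug or vehicle (0.1% or 1.0% DMSO) for 72 h. Viability was read by Alamar Blue absorbance at 570 nm (600 nm reference) as % of vehicle control, from six replicates in at least six independent experiments.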

Data set [3] concerns Plasmodium falciparum. In words: Antiplasmodial activity against chloroquine-sensitive Plasmodium falciparum 3D7 assessed as inhibition of parasite growth after 72 hrs by DAPI staining-based confocal microscopic analysis. It is filed as functional, organism-based. The conditions noted are these: 3D7, 72 h. In a few lines:
(§1)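 Sorbitol-synchronized asexual P. falciparum in human O+ erythrocytes (RPMI, Hepes, hypoxanthine, 5% human serum, AlbuMAX II), ring stage at 2% parasitemia, 0.3% hematocrit. Three-step log dilutions from 40 μM top, 0.4% DMSO final. 72 h at 37 °C, 5% CO2. Saponin/Triton X/EDTA/DAPI stain overnight, confocal imaging counts parasites.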

Data set [4] deals with Plasmodium falciparum. In words: Antiplasmodial activity against chloroquine-resistant Plasmodium falciparum Dd2 assessed as inhibition of parasite growth after 72 hrs by DAPI staining-based confocal microscopic analysis. The format is functional, organism-based. The conditions noted are these: Dd2, 72 h. Summed up:
as §1

A short description of data set [5]: Cytotoxicity against HEK293 cells assessed as cell viability at 20 uM after 72 hrs by resazurin-based plate reader analysis. The conditions noted are these: human, read-out: Activity.
Data set [6] can be described thus: Cytotoxicity against HEK293 cells assessed as cell viability at 40 uM after 72 hrs by resazurin-based plate reader analysis. The following applies: human, read-out: Activity. In a few lines: (§2)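 HEK293 cells grown in DMEM with 10% FCS, seeded at 2000 cells/well and left overnight to adhere at 37 °C, 5% CO2. Compounds were tested at a final 40 μM in 0.4% DMSO. After 72 h exposure, 44 μM resazurin in serum-free DMEM was added for 4−6 h and fluorescence read at 530/595 nm. Growth was normalised to 5 μM puromycin and 0.4% DMSO controls, with IC50 from variable-slope nonlinear regression.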
In general terms: The colour change of resazurin is a common sign of viable cells or microbes.

The subject of a further data set is HEK293. Put plainly: Cytotoxicity against HEK293 cells assessed as cell viability after 72 hrs by resazurin-based plate reader analysis. The conditions noted are these: Homo sapiens, HEK293, 72 h. In a few lines:
as §2

Data set [7] deals with Plasmodium falciparum. In words: Antiplasmodial activity against chloroquine-resistant Plasmodium falciparum Dd2 assessed as inhibition of parasite growth at 40 uM after 72 hrs by DAPI staining-based confocal microscopic analysis. It is filed as functional. The following applies: Dd2, 72 h. Summed up:
as §1

One may read the inhibition as the percentage by which the read-out fell short of the control. What is called IC50 is the point on the concentration scale where inhibition reaches its midpoint. Regarding `O=C1c2ccc3c(c2O[C@@H]2COc4cc5c(cc4[C@@]12O)OCO5)OCO3`, the inhibition at 100 µM was found to be 90% with Plasmodium falciparum [1] and 99% with Plasmodium falciparum [2]. In addition, in the data set on MDA-MB-231, the IC50 worked out at 87.3 µM.
Turning to `CC1(C)C=Cc2c(ccc3c2O[C@@H]2COc4cc5c(cc4[C@]2(O)C3=O)OCO5)O1`, the IC50 with MDA-MB-231 was 61.7 µM.
Turning to `COc1ccc2c(c1CC=C(C)C)O[C@@H]1COc3cc4c(cc3[C@@]1(O)C2=O)OCO4`, the IC50 with MDA-MB-231 turned out to be 25.7 µM.
Still for that read-out and setting: the value for `O[C@@H]1c2ccc3c(c2O[C@@H]2COc4cc5c(cc4[C@@]12O)OCO5)OCO3` was > 279 µM.
Turning to `COc1cc2c(cc1-c1coc3c4c(ccc3c1=O)OC(C)(C)C=C4)OCO2`, the inhibition at 100 µM with Plasmodium falciparum [1] worked out at 81%; in the data set on Plasmodium falciparum [2], 94%.
As for `CC1(C)C=Cc2c(ccc3c2O[C@@H]2COc4cc5c(cc4[C@@]2(O)C3=O)OCO5)O1`, the figures for the inhibition at 100 µM with Plasmodium falciparum [1] and with Plasmodium falciparum [2] were 29% and 28%, respectively. Moreover, in the data set on MDA-MB-231, the IC50 is 101 µM.
On to `CC(C)=CCC/C(C)=C/COc1ccc(/C=C/C(=O)c2ccc(O)cc2O)cc1`, for which the results for the IC50 in the data set with Plasmodium falciparum [3] and in the data set with Plasmodium falciparum [4] were 3.67 µM and 6.97 µM, respectively.
With `CC(C)=CCC/C(C)=C/COc1ccc(/C=C/CO)cc1`, the half-inhibitory concentration (IC50) in the data set with MDA-MB-231 stood at 207 µM.
On to `CC(C)=CCC/C(C)=C/COc1ccc(C(=O)/C=C/c2ccc(O)cc2)c(O)c1`, for which the IC50 in the data set with MDA-MB-231 is 126 µM.
`C[C@H]1[C@@H](O)O[C@@H]2O[C@@]3(C)CC[C@H]4[C@H](C)CC[C@@H]1[C@@]24OO3` [ARTENIMOL]: the figures for the IC50 in the data set with Plasmodium falciparum [3] and in the data set with Plasmodium falciparum [4] were 0.0001 µM and 0.000146 µM, respectively. Moreover, in data set [5], the viability at 72 h, 20 µM was found to be 50%. Besides, the viability at 72 h, 40 µM in data set [6] was determined as 54%.
As for `C[C@H]1[C@H](OC(=O)CCC(=O)O)O[C@@H]2O[C@@]3(C)CC[C@H]4[C@H](C)CC[C@@H]1[C@@]24OO3` [ARTESUNATE], the IC50 turned out to be 0.0005 µM in the data set with Plasmodium falciparum [3] and 0.000443 µM in the data set on Plasmodium falciparum [4]. The viability at 72 h, 20 µM in data set [5] stood at 73%.
For `CCN(CC)CCCC(C)Nc1ccnc2cc(Cl)ccc12` (configuration not stated) [CHLOROQUINE], the viability at 72 h, 40 µM in [6] amounted to 51%.
With `COc1ccc(C[C@H](N)C(=O)N[C@H]2[C@@H](O)[C@H](n3cnc4c(N(C)C)ncnc43)O[C@@H]2CO)cc1` [PUROMYCIN], the IC50 stood at 0.361 µM in the data set on HEK293, 0.0227 µM in the data set with Plasmodium falciparum [3] and 0.0452 µM with Plasmodium falciparum [4].
As for `CCc1nc(N)nc(N)c1-c1ccc(Cl)cc1` [PYRIMETHAMINE], the inhibition at 40 µM with Plasmodium falciparum [7] is 62%. Further, in [6], the viability at 72 h, 40 µM was 75%.
In the case of `COc1ccc2nc3cc(Cl)ccc3c(Nc3cc(CN4CCCC4)c(O)c(CN4CCCC4)c3)c2n1` [PYRONARIDINE], the IC50 was 0.0036 µM with Plasmodium falciparum [3] and 0.00751 µM in the data set with Plasmodium falciparum [4].
Taken in the same sequence, the figures for `COc1cc2c(cc1OC)[C@]1(O)C(=O)c3ccc4c(c3O[C@@H]1CO2)C=CC(C)(C)O4` [TEPHROSIN] were 13.3 µM and 12.1 µM.
